# Assay outcomes deposited in PubChem BioAssay by several laboratories.
# HSF-1 act: increases HSF-1 driven luciferase reporter signal; AID 504408; actives 1.7% (n = 300,000); activation, % at 9 µM; NIH3T3-HGL HSF-1 luciferase reporter, MG132, 8 h; 100% = twice DMSO control signal;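 active = mean replicate activation of at least 50% with a set share of replicates each reaching 50%; inconclusive = only one of those two conditions met; inactive = mean below 50% and too few replicates reaching it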;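 also: 0% = median of the neutral control wells and 100% = twice that signal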
# HSP90 inh: inhibitors of HSP90 luciferase refolding in rabbit reticulocyte lysate; actives 0.91% (n = 290,000); luciferase refolding luminescence, 3 h; inhibition, % at 5.6 µM;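 active = inhibition above the screen-wide mean plus 3 SD, computed separately per campaign, cut at about 16% in these data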;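 also: 0% = DMSO wells and 100% = 60 µM geldanamycin wells; inhibitors lower the luminescence because luciferase stays unfolded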
# HSF1 inh: HSF1 inhibition | NIH3T3-HGL HSE-luciferase, MG132-induced, luminescence 8 h; hits give low values | activity change, negative = inhibition, % at 7.5 µM (by protocol) | actives 0.77% (n = 300,000) | AID 2098;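 active = more than half of replicate wells show activity change below -50%, luminescence cut by over half; inconclusive = some wells, but at most half, below -50%; inactive = no replicate well below -50%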;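 also: luciferase reports HSF-1 transcriptional activity via heat shock element; 0% = median of DMSO wells and -100% = zero luminescence signal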
# Lipid droplet: hepatic lipid droplet formation modulation. AML12 mouse hepatocytes, oleate lipid droplets, BODIPY imaging. inhibition, % at 6.5 µM. actives 0.4% (n = 240,000);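 active = lipid droplet intensity inhibited by at least 50%, with more than 500 cells counted; inconclusive = wells with under 300 cells, treated as cytotoxic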
#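 Material: mouse AML12 hepatocyte cell line, fixed after treatment; Timing: compound with oleate, overnight; Technique: high-content imaging of BODIPY-stained droplets and DAPI nuclei; Probe or stimulus: oleate, 100 µM final; Dosing: compound at 6.5 µM only.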
# NS3 helicase inh: HCV NS3 helicase inhibition | NS3 helicase DNA unwinding, Cy5 molecular beacon fluorescence | AID 1800 | actives 0.56% (n = 290,000) | inhibition, % at 10.9 µM;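 active = inhibition above the mean of all tested compounds plus 3 SD, set per campaign, cut at about 35% in these data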;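 also: 0% = DMSO wells and 100% = thioflavine S control wells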
#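 Material: hepatitis C virus NS3 helicase domain fragment enzyme; measured by: Cy5 fluorescence, 0 and 60 min reads; control set: DMSO and thioflavine S; incubation: 60 min unwinding reaction at 25 °C after ATP addition; read-out basis: % inhibition from 60/0 min fluorescence ratio, DMSO 0%, thioflavine S 100%; repeats: singlicate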
# Hep lipid conf: hepatic lipid droplet formation inhibition, confirmed. shares compounds with Lipid droplet. AML12 mouse hepatocytes, BODIPY lipid droplet imaging; droplets induced with 100 µM oleic acid. inhibition, % at 5.2 µM. actives 65% (n = 870). AID 463183;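 active = inhibition of lipid droplet metric at least 50%, with more than 300 cells in each of four replicates; inconclusive = wells under 300 cells, flagged as toxic or low count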;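 also: plate controls were DMSO with oleic acid for no effect and 5 µM Triacsin-C for full effect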
# AML12 cytotox: toxic to AML12 mouse hepatocytes in counter-screen | shares compounds with Lipid droplet | DAPI nuclear morphology cytotoxicity imaging; hits give high values; cells fed 100 µM oleate overnight | z-score at 5 µM | actives 3% (n = 870) | AID 463200; in the data active = z-score above about 6.3;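 also: compound exposure lasted overnight at 37 °C before fixation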
# AML12 tox ATP: AML12 hepatocyte cytotoxicity, confirmed. shares compounds with Lipid droplet. AML12 mouse hepatocyte viability, ATP luminescence; cells loaded with 100 µM oleic acid. cytotoxicity, % at 50 µM. 530 tested, under 10 active. AID 463219;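 active = cytotoxicity above 50% in each of four replicates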;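 also: compound exposure lasted overnight at 37 °C before the ATP read; 0% = DMSO-treated cells and 100% = wells with no cells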
# Starred values were filed as active, the others as inactive; ? = inconclusive; · = not tested or not shown. Only some compounds are listed: those with a hit (about 3.8% of all), similar ones and a draw of the others.
SMILES,HSF-1 act,HSP90 inh,HSF1 inh,Lipid droplet,NS3 helicase inh,Hep lipid conf,AML12 cytotox,AML12 tox ATP
COc1ccccc1Nc1nnc(SCC(=O)Nc2nc(-c3ccc(F)cc3)cs2)s1,6,5,5,68*,14,45,0.44,·
Cc1ccc2c(CNCc3ccccc3)cc(=O)oc2c1,21,-2,-1,-11,-11,·,·,·
COc1ccc(C(C(=O)NC(C)(C)C)N(Cc2ccc(C)cc2)C(=O)CCC(=O)Nc2cc(C)on2)cc1 (centres undefined),13,2,6,70*,-5,106*,-0.58,9
CC(C)c1ccccc1-n1c(SCC(=O)c2ccc3c(c2)NC(=O)CO3)nc2ccccc2c1=O,7,2,6,54*,0,59,-1.3,3
COc1ccc(S(=O)(=O)N(c2onc(C)c2Cl)S(=O)(=O)c2ccc(OC)cc2)cc1,12,-1,4,60*,-2,37,-1.2,·
CCn1c(=O)n(CC)c2cc(S(=O)(=O)Nc3ccccc3C)c(C)cc21,?,-1,17,40,-4,·,·,·
O=C(C[C@H]1C(=O)N(Cc2ccccc2)C[C@@H]1Cc1ccccc1)Nc1ccccc1,0,3,10,·,7,·,·,·
Cn1c(=NC(=O)c2ccc(S(=O)(=O)N3CCCc4ccccc43)cc2)sc2cc(S(C)(=O)=O)ccc21,-6,-4,-9,-15,1,·,·,·
CCN(CC)S(=O)(=O)c1ccc(S(=O)(=O)N(CC(=O)Nc2ccccc2)Cc2ccco2)cc1,32,1,13,62*,0,96*,-0.42,11
COc1ccc(N(CC(=O)NCCC2=CCCCC2)S(=O)(=O)c2ccccc2)cc1OC,4,-2,1,1,-7,·,·,·
CN(C)C(=O)c1nnsc1Sc1ccc(Cl)cc1,31,-1,4,4,6,·,·,·
Cc1ccc(CNC(=O)c2ccc3nc4[nH]c5ccccc5c4nc3c2)cc1,-77,-6,-76*,55*,-4,91*,-0.28,·
COc1ccc(Cl)cc1CNCCCSc1ncccn1,28,-3,5,50*,-4,20,0.24,·
CCOC(=O)c1ccc(S(=O)(=O)Nc2ccc(N3CCOCC3)cc2)cc1,2,-1,0,86*,-12,79*,-0.094,4
CCCCN(C(=O)CCC(=O)Nc1cc(C)on1)C(C(=O)NC1CCCC1)c1ccc(OCC)cc1 (centres undefined),1,0,3,74*,2,91*,-0.33,9
COC(=O)[C@H](Cc1c[nH]c2ccccc12)NC(=O)CCCc1c[nH]c2ccccc12,7,-2,6,60*,-8,56,-0.63,20
CCOc1ccc(C(=O)Nc2ccc(NC(=S)NC(=O)CC)cc2)cc1Cl,49,2,14,50*,0,102*,0.14,7
CC(NC(=O)/C=C/c1ccco1)c1nc2ccccc2n1Cc1c(Cl)cccc1Cl (centres undefined),33,3,23,-1,1,·,·,·
CCOc1ccc(-c2csc(NNC3=NCCCCC3)n2)cc1,24,2,0,84*,-6,111*,-0.65,15
CCn1cc(C(=O)N2CCCC(C(=O)c3ccc4ccccc4c3)C2)cn1 (centres undefined),16,-3,8,-4,2,·,·,·
CCOc1ccccc1Nc1nnc(SCC(=O)Nc2nc(-c3ccc(OC)cc3)cs2)s1,7,3,7,91*,9,104*,0.27,6
CCCCOc1ccc(/C=C/C(=O)OCC(=O)c2c(N)n(C)c(=O)n(C)c2=O)cc1OCC,4,-5,-4,52*,-11,67*,-0.41,-2
Cc1ccc(-c2nc(-c3ccncc3)no2)cc1,44,9,11,33,-18,·,·,·
COc1cccc(-c2cc(C(=O)Nc3cnn(Cc4ccc(F)cc4)c3)no2)c1,-11,-2,-4,·,2,·,·,·
O=C(Nc1cccc(Cl)c1)c1ccc(OC(=S)N2CCOCC2)cc1,43,0,36,-24,7,·,·,·
